Source: ChEMBL document CHEMBL3994595, “Design, synthesis, docking and QSAR study of substituted benzimidazole linked oxadiazole as cytotoxic agents, EGFR and erbB2 receptor inhibitors” (Eur J Med Chem, 2017)

What was measured:
Assay type in all cases: toxicity, organism-based
Details in all cases: in vivo, 120 h
Rattus norvegicus [1] = assay: Cardiotoxicity in albino rat assessed as loss of cardiac fibre at 2 mg/kg, po administered for 5 days measured on day 14 by hematoxylin and eosin staining-based microscopic method
In short: (§1)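 Female albino rats (110-115 g). Doxorubicin given orally at 2 mg/kg daily for 5 days (cumulative 10 mg/kg). Animals observed 14 days, then killed. Hearts fixed in 40% formalin, transverse sections H&E-stained and examined at 100X and 400X for left-ventricle changes.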

Rattus norvegicus [2] = assay: Cardiotoxicity in albino rat assessed as vacuolation in left ventricle tissue at 2 mg/kg, po administered for 5 days measured on day 14 by hematoxylin and eosin staining-based microscopic method; in short: as §1
Rattus norvegicus [3] = assay: Cardiotoxicity in albino rat assessed as inflammation in left ventricle tissue at 2 mg/kg, po administered for 5 days measured on day 14 by hematoxylin and eosin staining-based microscopic method; in short: as §1

Measured: Activity

COc1cccc2c1C(=O)c1c(O)c3c(c(O)c1C2=O)C[C@@](O)(C(=O)CO)C[C@@H]3O[C@H]1C[C@H](N)[C@H](O)[C@H](C)O1 [DOXORUBICIN]
Toxic: all assays above
